To fix the notation:
B1: tRNA (parent)
chain: GUUCCGUUGGCGUAAUGGUAACGCGUCUCCCUCCUAAGGAGAAGACUGCGGGUUCGAGUCCCGUACGGAACG

This sample holds only a part of the variants without activity.

The variants in this data set derive from B1. The data set can be described thus: yeast fitness relative to wild type (ratio to wild type); higher = fitter; tRNA-Arg(CCU), competitive growth, 37 C, YPD. In outline: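 Gene amplicons from the start population and from each of six end populations were read by 100-nucleotide paired-end sequencing. Those end populations came from pooled Saccharomyces cerevisiae strains carrying tRNA-Arg(CCU) gene variants at the native locus, competed in YPD at 37°C for 24 hours. Fitness relative to wild type was worked out from changes in genotype frequencies. Genotypes needed ≥ 100 starting reads, and estimates < 0.5 were set to 0.5.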
On to GUUCCGUUGGCGUAAUAGUAACGCGUCACCCUCCUAGGGAGAAGACUGCGGGUUCGAGUCCCGUACGGAACG, for which the yeast fitness is not above 0.5.

Regarding GUUCCGUUGGCGUAUUGGUAACGCGUCUACGUCCUAAGGAGAAGACUGCGGGUUCGAGUGCCGUACGGAACG, the yeast fitness was found to be 0.618.

As to GUCCCGUUGGCGCAAUAGUAACGUGUCUCCCUCCUAAGGAGAAGACUGCGGAUUCGAGUCCCGUACGGAACG, the yeast fitness was not above 0.5.

In the case of GUUCUGUUGGCGUAAUGGUUACGCGUCUCCCUCCUAAGGAGAAGACUGCAGGUUCGAGCCCCGUACGGAACG, the yeast fitness turned out to be 0.544.

Consider GUGCCGUUGGCGUAAGGGUAGCGCGUCUACCCUAUAAGGAGAAGACUGCGGGUUCGAGUCCCGUACGGAACG, for which the yeast fitness is 0.788.

GUUCGGUUGACGUAAUGGUAACGCGUCUCCCUCCUAAGGAGGAGACUGCGGGUUUGAGUCCCGUACGGACCG: the yeast fitness was not above 0.5.

As for GUUCCGUUGGCGUAAUGGUAACGCGUCUCCCUCCUAAGGAGAAGAAUCCGGGUUCGAGGCCCGUACGGAACG, the yeast fitness turned out to be 0.534.

Take GUGCCGUUGGCGUAAUGGUAACGCGUCUCCCUCCUAAGGAGAAGACGGCGGGUUCGAGUGCCGUACGGAACG: the yeast fitness came to 0.503.

As to GUUCCGUCGGCGUAAUGGUAACGCGUCUCGCUGCUAAGGAGAAGACUGCGGGUUCGAGUCCCGUACGGAACG, the yeast fitness is not above 0.5.

Take GUUCCGUUGGCGUAAUGGUAACGCGUCUCACUACUAAGGAGAAGACUGCGGGUUCGAGUCCCGUACGGAACG: the yeast fitness was 0.652.

For the variant GUUCCGUUGGCGUAAUGGUAACGAGUCUCCCUCCUAAGGAGAAGACUGCGGGUUCGAGUCCCGUACCGAACG, the yeast fitness was 0.74.

In the case of GUUCAGUUGGCGUAAUGGUAACGCGUCUCCCUCCCAAGGAGAAGACUGCGGGUUCGAGUCCCGUACGGAACG, the yeast fitness was 0.869.

On to GUUUCGUUGGCGUAAUGGUAACGCGUCUCCCUCCUAAGGAGACGACUGCGGGUUCGAGUCCCGUUCGGAACG, for which the yeast fitness came out at 0.75.

Take GUUCCGUUGGCGUAAUGGUAACGCGUCUCCCUCCUAAGGAGGAGACUGCGGGUUCGAGUCCCGUACUGAACG: the yeast fitness worked out at 0.633.

As for GUUCCGUUGGCGUAAUCGUAACGAGUCUCCCUCCUAAGGAGAAGACAGCGGGUUCGAGUCCCGUAUGGUACG, the yeast fitness was not above 0.5.

As for GUUUCGUUGGCGUAAUGGUAGCGCGUCUCCCUCCUAAGGAGAAGACUGCGGGUUCGAGUCCCGUACGGAACG, the yeast fitness turned out to be 1.1.

Consider GUUCCGUUGGCCUAAUGGUAACGCGUCUCCCUCUUAAGGAGAAGACUGUGGGUUCGGGUCCCGUACGGAACG, for which the yeast fitness is not above 0.5.

For GUUCCGAUGGCGUAAUGGUAACGCGUCUCCCUCCUAAGGAGAAGACUGCGAAUUCGAGUCCCGUACGGAACG, the yeast fitness turned out to be 0.536.

As to GUUCCGUUGGCGUAAUGGUAACGCGUCUCUCUCCUAAGGCGAAGACUGGGGGUUCGAGUCCCGUACGGAACG, the yeast fitness is not above 0.5.

Consider GUUCCGUUGGCGUAAUGGUAACGCGUCUCCCUCCUAAGGAGAAGACUGCGGGUUCGAGUCCCGAAUGGAACG, for which the yeast fitness was determined as 0.942.

Turning to GUUCCGUUGGCGUAAUGAUAACGCGUCUCCCUCCUAAGGAGAAGACUGCGGGUUCGAGUCCCGUACUGAACG, the yeast fitness is 0.75.

Consider GUUCCGUUGGCGUAAUGGUAACGUAUCUCUCUCCUAAGGAGAAGAAUGCGGGUUCGAGUCCCGUUCGGAACG, for which the yeast fitness amounted to 0.562.

As for GUUCUGUUGGCGUAAUGGUAACGCGUCUCCCUCCUAAGGAGUAGACUGGGGGUUCGAGUACCGUACGGAACG, the yeast fitness turned out to be 0.575.

Consider GUUCCGUUGGCGUAAAGGUAACGCGUCUCACUCCUAAGGAGCAGACUGCGGGUUCGAGUCCCGUACGGAACG, for which the yeast fitness is 0.558.

In the case of GUUCCGUUGGCGUAAUGGUAACGCGUCUCACUCCUAAGGAGAAGACUGCGGGUUCGAGUCCCGUAAGGAACG, the yeast fitness turned out to be 0.636.

GUUCCGUCGGCGUAAUGGUAACGCGUCUCCCUCCUAAGGAGAAGACUGUGGGUUCGAGUCACGUACGGAACG: the yeast fitness is not above 0.5.

In the case of GUUCCGUUGGCGUAAAGGUAACACGUCUCCCUACUAAGGAGAAGACUGCGGGUUCGAGUCCCGUGCGGAACG, the yeast fitness was not above 0.5.

Regarding GUGCCGUUGGCGUAAUGGUAACGUGUCUCCUUCCUAAGGAGAAGACUGCGGGUUCGAGUCCCGUACGGUACG, the yeast fitness came to 0.839.

As for GUUCCGUUAGCGUAAUGGUAACGCGUCUCCCUCGUAAGGAGAAGACUGCGGGCUCGCGUCCCGUACGGUACG, the yeast fitness is not above 0.5.

GUUCCGUUGGCGUAAUGGUAACGCGUCUCCCUCAUAAGGCGUAGACUGCGGGUUCGAGUCCCGUACGGAACG: the yeast fitness was not above 0.5.

GCUCCGUUGGCGUAAUGGUUACGCGUCUCCCUCCUAACGAGAAGACUGCGGGUUCGAGUCCCGUACGGAACG: the yeast fitness was not above 0.5.

Regarding GUUCCGUUGGCGUAAUGGUAACGGGUCUCCCUCCUAACGAGAAGAAUGCGGGUUCGAGUCCCGUACGGAACG, the yeast fitness was not above 0.5.

Take GUUCCGUUGGCGUAAUGGUAACGUGUCUCCCUCCUAAGGAGAAGAGUGCGGGUUCGAGUCCCGUUCGGAACG: the yeast fitness came out at 0.782.

For the variant GUUCCGUUGUCGUAUUGGUAACGCGUCUCCGUCCUAAGGAGAAGACUGCCGGUUCGAGCCCUGUACGGAACG, the yeast fitness was not above 0.5.

With GUUCCGUUGGCGUAAUGGUAACGCGUCUCCCUUAUAACGAGAAGACUGCGGAUUCGAGUCCCGUACGGAACG, the yeast fitness is not above 0.5.

Regarding GUUCCGUUGGCGUAAUGGUAACGCGACCCGCUCCUAAGGAGAAGACUGCGGGUUCGAGUCCCGUACGGAACG, the yeast fitness was not above 0.5.

Consider GUUCCGUUGGCGUAAUGGUUACGCGUCUCCCUCCUAAGGAGUAGACUGCGGGUUCGAGUCCCGUACACAACG, for which the yeast fitness is not above 0.5.

For the variant GUUCAGUUGGCGUAAUGGUAUCGCGUCUCCCUCCUAAGGAGAAGACUGCGGGUUCGAGUCAGGUACGGAACG, the yeast fitness was not above 0.5.

Values taken from the RNAGym collection of RNA variant scans (doi:10.1126/science.aae0568).
